M1 antagonist: antagonists of rat M1 muscarinic receptor; Muscarinic acetylcholine receptor M1 (Rattus norvegicus), P08482; CHO-M1 cells, Fluo-4 calcium, ACh EC80 antagonist mode; active compounds read low; B-score at 10 µM; AID 628, 2007; 3.4% of 64,000 active;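 active = calcium fluorescence response, raw or row-and-column corrected B-score, differing from the plate sample mean either way at a set confidence level, mostly lower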
M1 ag: M1 muscarinic receptor agonists, primary screen, CHO-M1 cells, Fluo-4 calcium, agonist mode; 3% of 64,000 active; Muscarinic acetylcholine receptor M1; Fluo-4 calcium fluorescence; active compounds read high; B-score at 10 µM;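 active = fluorescence rise, raw or as B-score row- and column-corrected plate score, outside the 99.7% band of its plate's samples, either direction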
DAT uptake mod: changed hDAT dopamine uptake under cocaine IC80, either direction, primary screen, cocaine antagonist project, cell-based, LLC-PK1 hDAT, [14C]-dopamine uptake, MLSMR; Sodium-dependent dopamine transporter (Homo sapiens), Q01959; LLC-PK1 hDAT cells, [14C]-dopamine uptake with cocaine IC80; actives deviate in either direction; B-score at 10 µM; 1.3% of 110,000 active; AID 449768, 2010;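 active = Z score or B-score, a plate-position-corrected score, falls beyond the plate's 99.7% confidence bounds, in either direction; inactive = both scores lie inside the 99.7% bounds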;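 also: scored against the spread of the other compound wells on the same plate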
HEK293 NFkB inh: inhibitors of PMA/ionomycin-induced NF-kB reporter, primary screen, antigen receptor NF-kB inhibitor project, cell-based, HEK-293 luciferase reporter, luminescence; HEK-293 NF-kB luciferase reporter; inhibition, % at 3 µM; 0.21% of 62,000 active; AID 465, 2006;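 active = inhibition above the mean of all tested compounds plus 3 SD, cut at about 40% in these data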;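 also: 0% = stimulated DMSO wells and 100% = 10 µM reference inhibitor 5653914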
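Material: HEK-293 cells with stable firefly luciferase reporter driven by four HIV NF-kB elements / Also added: PMA plus ionomycin mix as NF-kB-activating stimulus / Compound dosing: 3 µM once, 0.30% DMSO / Times: 1 h pretreatment, 16 h stimulation, 37 °C / Signal: luminescence / Evaluation: per-plate % inhibition versus controls / Benchmarks: DMSO and 10 µM reference inhibitor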
Jurkat tox 60K: cytotoxicity toward Jurkat T cells, primary screen, cytotoxicity control, cell-based, Jurkat E6.1, 60K MLSMR library; inhibition, % at 4 µM; 1.2% of 56,000 active; AID 463, 2006; Jurkat E6.1 viability, ATP luminescence, 48 h;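 active = inhibition above the mean inhibition of all tested compounds plus 3 SD, cut at about 28% in these data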
D1 allo mod: D1 CRE-luciferase signal change, two-sided – cell-based, HEK293 D1, dopamine EC30, D1 allosteric modulator project, primary screen. D(1A) dopamine receptor (Homo sapiens), P21728. dopamine EC30 potentiation; actives deviate in either direction. B-score at 10 µM. 5.9% of 58,000 active. AID 641, 2007;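 active = luminescence count or its row- and column-corrected plate score outside the 99.7% band of the plate's sample wells, on either side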
Target sequence (P21728 whole entry, looked up): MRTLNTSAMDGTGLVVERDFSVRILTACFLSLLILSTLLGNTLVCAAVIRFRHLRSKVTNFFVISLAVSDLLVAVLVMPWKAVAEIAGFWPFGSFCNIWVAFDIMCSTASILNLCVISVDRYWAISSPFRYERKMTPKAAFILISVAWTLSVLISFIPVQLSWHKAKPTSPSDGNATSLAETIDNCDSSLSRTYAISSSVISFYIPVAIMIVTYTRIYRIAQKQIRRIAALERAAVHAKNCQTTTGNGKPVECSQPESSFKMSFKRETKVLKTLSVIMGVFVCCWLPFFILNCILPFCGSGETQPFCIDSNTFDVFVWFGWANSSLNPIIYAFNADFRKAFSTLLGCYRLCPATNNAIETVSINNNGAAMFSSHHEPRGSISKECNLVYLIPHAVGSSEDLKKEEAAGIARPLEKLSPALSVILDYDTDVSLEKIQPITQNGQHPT
D1 mod confirm: D1 receptor positive allosteric modulators, retest, confirmation, cell-based, HEK293 D1, CRE-luciferase, duplicate | dopamine EC30 potentiation; active compounds read high | shares compounds with D1 allo mod | 88% of 2,200 active | AID 642, 2007 | luminescence at 10 µM;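 active = luminescence in either of two replicates above the same-plate mean plus 3 SD of the low-dose dopamine control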
D1 no dopamine: D1 receptor agonism without dopamine, confirmation, mechanism study for D1 allosteric modulator project, cell-based, HEK293 D1, CRE-luciferase, secondary assay 1; shares compounds with D1 allo mod; luminescence, no dopamine; active compounds read high; luminescence at 10 µM; 0.8% of 1,900 active; AID 646, 2007; in the data active = luminescence above about 3900
Isoprot counter: alters isoproterenol CRE-luciferase response in HEK293 cells; shares compounds with D1 allo mod; 63% of 2,200 active; AID 647; calls only at 10 µM; HEK293 D1 CRE-luciferase, isoproterenol EC30 counter-screen;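 active = luminescence in either replicate above plate mean of wells with a partly effective reference agonist dose plus 3 SD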;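 also: isoproterenol raises cAMP through native beta-adrenoceptor Gs so signal bypasses D1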
An asterisk follows results filed as active; i = inactive; . = no result shown; + = active, no number. A selection: hits, their analogues and other compounds. The true share with any hit is near 7.6%.

SMILES | M1 antagonist | M1 ag | DAT uptake mod | HEK293 NFkB inh | Jurkat tox 60K | D1 allo mod | D1 mod confirm | D1 no dopamine | Isoprot counter
COc1ccc(-c2nnc(SCc3ccccc3F)o2)cc1OC | -0.822 | 0.168 | -1.01 | 3.1 | 6.7 | 11.7* | 22288* | 1720 | +
CCOc1cc(-c2c(C#N)c(N)nc3c2CCCC3C)ccc1O (stereo not drawn) | -0.456 | 0.189 | 2.39 | -1.9 | 1.8 | 5.54* | 8596* | 1588 | +
CCCCNC(=O)C1CCCN1C(=O)Nc1cccc(OC)c1 (stereo not drawn) | 0.583 | -0.482 | -0.777 | 20.7 | -4.3 | 30.2* | 4704 | 1636 | i
Cc1cc(-n2nc(C)cc2C)nc(NS(=O)(=O)c2ccccc2)n1 | 0.156 | -0.326 | 1.03 | 12.9 | . | 3.79* | 10456* | 1500 | i
COc1ccccc1-c1nnc2n1N=C(c1ccc(O)c(O)c1)CS2 | -0.00415 | 0.306 | -1.77 | . | . | 22.9* | 21320* | . | +
CCn1c2ccccc2c2nnc(SCC(=O)Nc3c(C)n(C)n(-c4ccccc4)c3=O)nc21 | . | . | 2.61 | . | . | . | . | . | .
COc1ccc(-c2noc(CCN3C(=O)c4ccccc4C3=O)n2)cc1OC | 1.25 | -0.251 | 0.124 | 11.6 | -9.8 | 2.61* | 17536* | 1456 | i
Cc1ccc(S(=O)(=O)Cc2ccc(C(=O)N3CCN(c4ccccn4)CC3)o2)cc1 | -0.847 | 1.25 | 0.0865 | 13.5 | 3.0 | -0.382 | . | . | .
CCN1CCN(CC(O)COCc2ccccc2)CC1 (stereo not drawn) | 0.567 | 0.271 | -0.0431 | 5.5 | -4.1 | -0.333 | . | . | .
CC(C)Oc1ccccc1C1CC(=O)Nc2cc3c(cc21)OCCO3 (stereo not drawn) | 0.479 | 1.54 | -0.165 | 16.5 | 98.3* | 2.33* | 10132* | 1612 | i
CCOC(=O)/C(C#N)=C\c1ccco1 | . | . | -0.841 | . | . | . | . | . | .
CCC(=O)N(Cc1ccco1)c1nc(-c2ccccc2)cs1 | -0.0825 | 0.3 | -1.37 | 9.1 | -1.2 | -0.0558 | . | . | .
c1ccc(-n2ncc3c2ncn2nnnc32)cc1 | -0.0751 | 0.109 | 0.246 | 11.4 | -0.7 | 0.39 | . | . | .
CCn1c(SCC(=O)NCC(=O)Nc2ccc(F)cc2)nnc1-c1cccs1 | 0.43 | 0.52 | 0.858 | 8.1 | 5.0 | 3* | 4428 | 1640 | i
CC1(C)Cc2cccc(OCC(=O)N3CCN(S(=O)(=O)c4ccccc4F)CC3)c2O1 | -0.863 | 0.446 | 1.58 | -1.2 | 4.0 | -0.292 | . | . | .
COc1ccccc1-c1cc(C2CC2)nc(N)c1C#N | -0.164 | 0.0311 | -0.0915 | -10.1 | -1.6 | 9.4* | 11344* | 1800 | +
C/C=C/Cn1c(SC)nc2c1c(=O)[nH]c(=O)n2C | 0.061 | -0.572 | -0.583 | 11.1 | 6.5 | -0.784 | . | . | .
CC(Oc1ccc(Cl)cc1Cl)C(=O)NCCCn1ccnc1 (stereo not drawn) | -0.188 | 0.00801 | 0.178 | 18.0 | 2.8 | . | . | . | .
S=c1[nH]nc(CCc2ccccc2)n1Cc1ccccc1 | . | . | 0.199 | . | . | . | . | . | .
Cc1cccc(NC(=O)Cn2c(=O)n(Cc3ccco3)c(=N)c3c4c(sc32)COC(C)(C)C4)c1 | 1.44 | 0.216 | 0.221 | 14.3 | 8.4 | 8.94* | 6860* | 1656 | +
CCOC(=O)c1c(CC(C)C)csc1NC=O | 0.406 | 0.0687 | 1.03 | 11.9 | 0.6 | 16.8* | 12684* | 1528 | +
Cc1cccc(NC(=O)N[C@@H](C)C(=O)O)c1 | . | . | -1.83 | . | . | . | . | . | .
Cc1ccc(NC(=O)C2CCN(C(=O)NC3CCCCC3)CC2)cc1Cl | 0.229 | -0.331 | 0.0102 | 12.8 | -3.8 | -0.921 | . | . | .
CCOC(=O)c1c(C)nc(-c2ccccc2)nc1NC(=O)CC | 0.00438 | 0.0482 | -0.959 | -1.3 | 6.8 | . | . | . | .
COc1ccc(-c2ccc(=O)[nH]n2)cc1 | 0.0174 | 0.694 | -0.133 | 21.2 | . | 8.21* | 10236* | 1400 | +
SMILES | M1 antagonist | M1 ag | DAT uptake mod | HEK293 NFkB inh | Jurkat tox 60K | D1 allo mod | D1 mod confirm | D1 no dopamine | Isoprot counter
CN1CCN(CCNC(=O)c2cc3c(=O)n(C)c4ccccc4c3n2C)CC1 | -0.233 | 0.174 | 0.445 | 3.5 | 3.6 | 4.62* | 5788 | . | i
CCc1nc(NCCc2ccccn2)c2nnn(Cc3ccccc3F)c2n1 | -0.399 | 1.52 | 1.36 | 3.2 | 0.7 | 12.5* | 20308* | 1720 | +
CSc1nnc(-c2ccco2)c(-c2ccco2)n1 | 0.847 | 1.01 | -2.26 | 9.8 | 0.0 | 4.15* | 10584* | . | +
CCOC(=O)c1sc(N)nc1-c1ccccc1 | 0.728 | 0.492 | -0.106 | 2.5 | -13.7 | 11.7* | 13660* | 1536 | +
CC(=O)OCC1OC(c2ccccc2)C(OC(C)=O)C(OC(C)=O)C1OC(C)=O (stereo not drawn) | -0.822 | -1.13 | -0.106 | 12.1 | 2.6 | 3.13* | 9036* | 1700 | i
O=c1cc(-c2ccccc2)c2c([nH]1)CCCC2 | 0.513 | 0.814 | -0.366 | 20.9 | 8.0 | 5.25* | 7876* | 1792 | i
Cc1cccc(-c2nnc(SCc3nc4ccccc4[nH]3)n2Cc2ccco2)c1 | -0.903 | 0.717 | 2.26 | 13.3 | 8.1 | 0.706 | . | . | .
COC(=O)c1ccccc1NC(=O)CN1CCC(NC(=O)c2ccccc2C)CC1 | -0.0224 | 1.31 | 0.00965 | 18.6 | 3.1 | 4.22* | 9492* | 1252 | +
COc1ccc(S(=O)(=O)C(C#N)c2nc3ccccc3nc2N2CCCCC2)cc1 (stereo not drawn) | 0.123 | -0.264 | -0.244 | 18.4 | . | . | . | . | .
COc1ccc(CCNc2nnc(Sc3nnnn3-c3ccccc3)s2)cc1OC | -0.00136 | -0.0689 | 1.77 | 13.4 | 98.7* | 5.26* | 10264* | 1392 | i
CCOC(=O)C1=C(C)Nc2nc(SC)nn2C1c1ccc(C(=O)OC)cc1 (stereo not drawn) | -0.136 | 0.438 | -0.00788 | 5.0 | -4.5 | 4* | 8432* | 1672 | i
C/C=C/CSc1nc2c(c(=O)[nH]c(=O)n2C)n1CCC | 0.0994 | 0.889 | -1.32 | 9.4 | 1.4 | 14.1* | 14660* | 1456 | +

Source: PubChem (several laboratories)
